Usually CC50 stands for the concentration giving 50% cytotoxicity. One may read the EC50 as the midpoint of the concentration-response curve. The IC50 is the point on the concentration scale where inhibition reaches its midpoint.

The text below walks through data of ChEMBL document CHEMBL3861959, “Synthesis and antiproliferative evaluation of novel 2-(4H-1,2,4-triazole-3-ylthio)acetamide derivatives as inducers of apoptosis in cancer cells” (Eur J Med Chem, 2016).

SMILES strings stand for the structures. Values after ≈ are worked out from the molar mass of the structure shown.

A short description of series [1]: Selectivity index, ratio of CC50 for human MT4 cells to EC50 for HIV2 ROD. Particulars: read-out: Ratio CC50/EC50. In kind it is toxicity, cell-based. The method, boiled down: (§1)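 HIV-1 IIIB and HIV-2 ROD tested in MT-4 cells by MTT. Serial fivefold dilutions of compound added to triplicate mock- and virus-infected wells. MT-4 cells at 6 × 10^5 cells/mL. Absorbance read at 540/690 nm; median OD of three wells used. CC50 is the concentration reducing mock-infected OD540 by 50%. […]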

Series [2] can be described thus: Cytotoxicity against human MT4 cells assessed as decrease in cell viability after 5 days by MTT assay. The series is classed as toxicity, cell-based. The method, boiled down:
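MT-4 cells in mock-infected wells of the anti-HIV MTT setup. Compounds in serial five-fold dilutions in triplicate, cells at 6 × 10^5 cells/mL. Absorbance at 540 and 690 nm, median OD of three wells. CC50 is the concentration that lowers OD540 of the mock-infected control by 50%.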
In general terms: Tetrazolium assays rely on reduction of a dye to a coloured formazan, in cell work by metabolically active cells.

The test system of series [3] is Human immunodeficiency virus 1. The series can be described thus: Antiviral activity against HIV1 3B infected in human MT4 cells assessed as protection against virus-induced cytopathic effect after 5 days MTT assay. In kind it is functional, cell-based. Particulars: Human immunodeficiency virus 1, 3B, MT4, 120 h. The method, boiled down: (§2)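 HIV-1 strain IIIB and HIV-2 strain ROD in MT-4 cells, MTT-based. Test compounds in serial five-fold dilutions, in triplicate wells run alongside mock-infected cells, with untreated infected and mock controls. MT-4 cells resuspended at 6 × 10^5 cells/mL. Absorbance read at 540 and 690 nm, median OD of three wells. EC50 is the 50% effective concentration.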
(Damage to the host cells serves as the signal in cytopathic effect assays.)

A short description of series [4]: Antiviral activity against HIV2 ROD infected in human MT4 cells assessed as protection against virus-induced cytopathic effect after 5 days MTT assay. The series is classed as functional, cell-based, Human immunodeficiency virus type 2 (ISOLATE ROD). Particulars: Human immunodeficiency virus 2, MT4, 120 h. The method, boiled down: as §2
A short description of series [5]: Selectivity index, ratio of CC50 for human MT4 cells to EC50 for HIV1 3B. The series is classed as toxicity, cell-based. Particulars: read-out: Ratio CC50/EC50. The method, boiled down:
as §1

Series [6] is described as follows: Cytotoxicity against human K562 cells assessed as decrease in cell proliferation after 72 hrs by XTT assay. Particulars: K562, 72 h.

As to `Cc1ccc(C(C)C)c(OCc2nnc(SCC(=O)Nc3ccc([N+](=O)[O-])cc3)n2Cc2ccccc2)c1`, the selectivity ratio in series [1] and in series [5] was less than 1 in each case. Further, in series [2], the 50% cytotoxic concentration (CC50) at 120 h is 11.2 µg/mL (≈ 21 µM). In addition, the EC50 in series [3] and in series [4] was more than 11.2 µg/mL each time.
As to `CC(=O)Nc1ccc(OCc2nnc(SCC(=O)Nc3ccc(S(N)(=O)=O)cc3)n2Cc2ccccc2)cc1`, the selectivity ratio in series [1] and in series [5] was 1 throughout. For the same molecule, the CC50 at 120 h in series [2] was more than 125 µg/mL. The EC50 in series [3] and in series [4] was more than 125 µg/mL throughout.
Take `Cc1ccc(C(C)C)c(OCC(=O)NNC(=S)NCc2ccccc2)c1`: the selectivity ratio in series [1] and in series [5] was less than 1 throughout. For the same molecule, the 50% cytotoxic concentration (CC50) at 120 h in series [2] is 12.6 µg/mL (≈ 34 µM). In addition, the EC50 in series [3] and in series [4] was more than 12.6 µg/mL each time.
In the case of `S=c1[nH]nc(COc2ccc3ccccc3c2)n1Cc1ccccc1`, the selectivity ratio in series [1] and in series [5] was not above 1 throughout. In series [2], the CC50 at 120 h is not below 85.8 µg/mL. Also, the EC50 in series [3] and in series [4] was more than 85.8 µg/mL throughout.
For `CC(=O)Nc1ccc(OCc2nnc(SCC(=O)Nc3ccc(Cl)cc3)n2Cc2ccccc2)cc1`, the selectivity ratio in series [1] and in series [5] was less than 1 in each case. The CC50 at 120 h in series [2] was determined as 14 µg/mL (≈ 26.8 µM). Besides, the EC50 in series [3] and in series [4] was more than 14 µg/mL each time.
Turning to `Cc1ccnc2c1NC(=O)c1cccnc1N2C1CC1` [NEVIRAPINE], the values for the selectivity ratio in series [1] and in series [5] were less than 1 and more than 80, respectively. The CC50 at 120 h in series [2] is more than 4 µg/mL. Further, the concentration for a half-maximal effect (EC50) in series [4] is more than 4 µg/mL.
On to `Cc1ccc(C(C)C)c(OCc2nnc(SCC(=O)Nc3ccc(Br)cc3)n2Cc2ccccc2)c1`, for which the selectivity ratio in series [1] and in series [5] was less than 1 each time. In addition, the half-maximal cytotoxic concentration (CC50) at 120 h in series [2] turned out to be 66.7 µg/mL (≈ 118 µM). Also, the EC50 in series [3] and in series [4] was more than 66.7 µg/mL in each case.
Regarding `O=C(COc1ccc2ccccc2c1)NNC(=S)NCc1ccccc1`, the selectivity ratio in series [1] and in series [5] was not above 1 each time. Also, the CC50 at 120 h in series [2] is not below 61.4 µg/mL. Further, the concentration for a half-maximal effect (EC50) in series [3] and in series [4] was more than 61.4 µg/mL throughout.
On to `CC(=O)Nc1ccc(OCC(=O)NNC(=S)NCc2ccccc2)cc1`, for which the selectivity ratio in series [1] and in series [5] was less than 1 in each case. Further, in series [2], the CC50 at 120 h amounted to 83.5 µg/mL (≈ 224 µM). The EC50 in series [3] and in series [4] was more than 83.5 µg/mL throughout.
Turning to `Cc1ccc(NC(=O)c2ccc(CN3CCN(C)CC3)cc2)cc1Nc1nccc(-c2cccnc2)n1` [IMATINIB], the half-inhibitory concentration (IC50) in series [6] amounted to 310 nM.
Consider `O=C(CSc1nnc(COc2ccc3ccccc3c2)n1Cc1ccccc1)Nc1ccc(Br)cc1`, for which the selectivity ratio in series [1] and in series [5] was less than 1 each time. In addition, the half-maximal cytotoxic concentration (CC50) at 120 h in series [2] is 58 µg/mL (≈ 104 µM). The concentration for a half-maximal effect (EC50) in series [3] and in series [4] was more than 58 µg/mL each time.
Consider `O=C(CSc1nnc(COc2ccc3ccccc3c2)n1Cc1ccccc1)Nc1ccc([N+](=O)[O-])cc1`, for which the selectivity ratio in series [1] and in series [5] was not above 1 throughout. Besides, in series [2], the CC50 at 120 h is not below 116 µg/mL. Further, the EC50 in series [3] and in series [4] was more than 116 µg/mL in each case.
Consider `NS(=O)(=O)c1ccc(NC(=O)CSc2nnc(COc3ccc4ccccc4c3)n2Cc2ccccc2)cc1`, for which the selectivity ratio in series [1] and in series [5] was less than 1 in each case. The CC50 at 120 h in series [2] is 94.5 µg/mL (≈ 169 µM). In addition, the EC50 in series [3] and in series [4] was more than 94.4 µg/mL throughout.
In the case of `CC(=O)Nc1ccc(OCc2n[nH]c(=S)n2Cc2ccccc2)cc1`, the selectivity ratio in series [1] and in series [5] was less than 1 each time. Further, the 50% cytotoxic concentration (CC50) at 120 h in series [2] was determined as 79 µg/mL (≈ 223 µM). Moreover, the EC50 in series [3] and in series [4] was more than 79 µg/mL in each case.
As for `Nc1ccn([C@H]2CC[C@@H](CO)O2)c(=O)n1` [ZALCITABINE], the selectivity ratio in series [1] was more than 108; in series [5] it was more than 127. The CC50 at 120 h in series [2] is more than 20 µg/mL. For the same molecule, the EC50 in series [4] worked out at 0.19 µg/mL (≈ 0.9 µM).
As to `O=C(CSc1nnc(COc2ccc3ccccc3c2)n1Cc1ccccc1)Nc1ccc(Cl)cc1`, the selectivity ratio in series [1] and in series [5] was not above 1 in each case. For the same molecule, the CC50 at 120 h in series [2] was not below 4.93 µg/mL. In addition, the concentration for a half-maximal effect (EC50) in series [3] and in series [4] was more than 4.93 µg/mL throughout.
In the case of `Cc1ccc(C(C)C)c(OCc2n[nH]c(=S)n2Cc2ccccc2)c1`, the selectivity ratio in series [1] and in series [5] was less than 1 in each case. Besides, in series [2], the CC50 at 120 h was found to be 13.1 µg/mL (≈ 37 µM). Further, the EC50 in series [3] and in series [4] was more than 13.1 µg/mL each time.
On to `O=c1[nH]cnc2c1ncn2[C@H]1CC[C@@H](CO)O1` [DIDANOSINE], for which the selectivity ratio is more than 13 in series [1] and more than 24 in series [5]. Besides, the CC50 at 120 h in series [2] is more than 50 µg/mL. Moreover, the EC50 in series [3] was found to be 2.09 µg/mL (≈ 8.85 µM); in series [4] it was 3.78 µg/mL (≈ 16 µM).
On to `Cc1cn([C@H]2C[C@H](N=[N+]=[N-])[C@@H](CO)O2)c(=O)[nH]c1=O` [ZIDOVUDINE], for which the selectivity ratio in series [1] is more than 26700; in series [5], more than 11600. In addition, the CC50 at 120 h in series [2] was more than 25 µg/mL. Moreover, the figures for the concentration for a half-maximal effect (EC50) in series [3] and in series [4] were 0.0022 µg/mL (≈ 0.00823 µM) and 0.00094 µg/mL (≈ 0.00352 µM), respectively.
For `CCOC(=O)c1ccc(NC(=O)CSc2nnc(COc3cc(C)ccc3C(C)C)n2Cc2ccccc2)cc1` the same measures were less than 1, less than 1, 19.8 µg/mL (≈ 35.5 µM), more than 19.8 µg/mL and more than 19.8 µg/mL.
For `CCOC(=O)c1ccc(NC(=O)CSc2nnc(COc3ccc(NC(C)=O)cc3)n2Cc2ccccc2)cc1` the same measures were less than 1, less than 1, 91.1 µg/mL (≈ 163 µM), more than 91.1 µg/mL and more than 91.1 µg/mL.
Taken in the same sequence, the figures for `CCOC(=O)c1ccc(NC(=O)CSc2nnc(COc3ccc4ccccc4c3)n2Cc2ccccc2)cc1` were not above 1, not above 1, not below 90.7 µg/mL, more than 90.7 µg/mL and more than 90.7 µg/mL.
Consider `CC(=O)Nc1ccc(OCc2nnc(SCC(=O)Nc3ccc([N+](=O)[O-])cc3)n2Cc2ccccc2)cc1`, for which the selectivity ratio in series [1] and in series [5] was less than 1 in each case. Besides, the CC50 at 120 h in series [2] is 105 µg/mL (≈ 197 µM). For the same molecule, the EC50 in series [3] and in series [4] was more than 105 µg/mL throughout.
